Drawing on ChEMBL document CHEMBL2434915, “2-(2-Hydrazinyl)thiazole derivatives: design, synthesis and in vitro antimycobacterial studies” (Eur J Med Chem, 2013), this text covers IC50 and MIC for 38 compounds.

Converted amounts (≈) assume the structure as drawn.

A word on the IC50: it is the concentration that gives 50% inhibition. A lower IC50 goes with greater potency in that assay. One may read the MIC as the lowest concentration that inhibits growth of the organism. Read a low MIC as inhibition by little substance.

The test system of the first assay is A549. The experiment in a line: Cytotoxicity against human A549 cells after 48 hrs by MTT assay. In kind it is cell-based.
Details: not given
The procedure, abridged:
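A549 human lung carcinoma type II epithelial cells kept in RPMI-1640 with 5% FBS, penicillin/streptomycin and 2 mM L-glutamine at 37 °C, 5% CO2. Seeded at 3 × 10³ cells/well and left overnight. Exposed to compounds at various concentrations for 48 h. After a PBS wash, MTT (5 mg/ml) was added for 4 h at 37 °C. Formazan dissolved in DMSO, read at 540 nm. IC50 from survival plots; mean ±SE, n=5.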
Background: Tetrazolium assays rely on reduction of a dye to a coloured formazan, in cell work by metabolically active cells.
On to `CCOC(=O)c1sc(N/N=C(\C)c2ccccn2)nc1C`, for which half-maximal inhibition (IC50) was put at 140 µg/mL (≈ 460 µM).

Compound `CC(=O)c1sc(N/N=C(\C)c2ccccn2)nc1C` returned an IC50 of 50 µg/mL (≈ 182 µM).

`CCOC(=O)Cc1csc(N/N=C(\C)c2ccccn2)n1` gave an IC50 of 200 µg/mL (≈ 657 µM).

Compound `CCOC(=O)c1sc(N/N=C(\C)c2ccccc2)nc1C` showed an IC50 of 150 µg/mL (≈ 494 µM).

A further assay relates to Mycobacterium tuberculosis. The experiment in a line: Antimycobacterial activity against Mycobacterium tuberculosis H37Rv after 5 days by broth microdilution method. The settings on record: 120 h. The format is functional. An outline of the steps: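 Twofold DMSO dilutions (final 100 to 0.19, units as printed unclear) in Middlebrook 7H9 with 0.2% glycerol, 0.05% Tween 80 and 10% ADC; inoculum 3-7 x 10⁵ CFU/ml; 37°C for 5 days. Resazurin/Tween 80 then added, 24 h more at 37°C; A575/A610 read. MIC = lowest concentration giving 80% inhibition versus medium-only (100%) and drug-free culture (0%) controls; isoniazid reference.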
(Dilution methods test growth across graded concentrations, often in twofold steps.)
Turning to `CC(=O)c1sc(N/N=C/c2ccc(Cl)cc2Cl)nc1C`, the MIC is > 200 µM.

As to `CCOC(=O)c1sc(N/N=C(\C)c2ccccn2)nc1C`, it took 12.5 µM (≈ 3.8 µg/mL) to inhibit growth (MIC).

With `CCOC(=O)c1sc(N/N=C/c2ccccc2Cl)nc1C`, the MIC is > 200 µM.

Take `CCOC(=O)c1sc(N/N=C/c2ccc(OC)cc2)nc1C`: the MIC is > 200 µM.

For the compound `CC(=O)c1sc(N/N=C(\C)c2ccccn2)nc1C`, inhibition of growth (MIC) required 100 µM (≈ 27.4 µg/mL).

In the case of `CCOC(=O)c1sc(N/N=C/c2ccc(OC)c(OC)c2)nc1C`, the MIC was > 200 µM.

Consider `CCOC(=O)c1sc(N/N=C(\C)c2cccc(Cl)c2)nc1C`, for which the MIC is > 200 µM.

For `CCOC(=O)c1sc(N/N=C/c2ccc(Cl)cc2)nc1C`, the MIC is > 200 µM.

For `CCOC(=O)c1sc(N/N=C/c2ccccc2)nc1C`, the MIC was > 200 µM.

In turn, `CCOC(=O)Cc1csc(N/N=C(\C)c2ccccn2)n1` returned an MIC of 200 µM (≈ 60.9 µg/mL).

For `CC(=O)c1sc(N/N=C/c2cccc3c2OCO3)nc1C`, the MIC is > 200 µM.

Consider `CCOC(=O)c1sc(N/N=C/c2ccc(O)c(OC)c2)nc1C`, for which the MIC is > 200 µM.

For the compound `CC(=O)c1sc(N/N=C/c2c[nH]c3ccccc23)nc1C`, the MIC was > 200 µM.

Take `CCOC(=O)c1sc(N/N=C/c2ccc(O)c(OCC)c2)nc1C`: the MIC was > 200 µM.

The compound `CCOC(=O)c1sc(N/N=C/c2ccccc2O)nc1C` gave an MIC of 25 µM (≈ 7.63 µg/mL).

As for `CCOC(=O)c1sc(N/N=C/c2ccccc2[N+](=O)[O-])nc1C`, the MIC is > 200 µM.

Take `CCOC(=O)c1sc(N/N=C(\C)c2cccs2)nc1C`: the MIC turned out to be 100 µM (≈ 30.9 µg/mL).

`CCOC(=O)c1sc(N/N=C/c2ccco2)nc1C` had an MIC of 200 µM (≈ 55.9 µg/mL).

The compound `CC(=O)c1sc(N/N=C(\C)c2cccs2)nc1C` showed an MIC of 200 µM (≈ 55.9 µg/mL).

`CCOC(=O)c1sc(N/N=C/c2cc(OC)c(OC)c(OC)c2)nc1C`: the MIC was > 200 µM.

Regarding `CCOC(=O)Cc1csc(N/N=C(\C)c2cccnc2)n1`, the MIC stood at 200 µM (≈ 60.9 µg/mL).

The compound `CCOC(=O)c1sc(N/N=C/c2ccc(N(C)C)cc2)nc1C` had an MIC of 200 µM (≈ 66.5 µg/mL).

`CCOC(=O)c1sc(N/N=C/c2ccc(OC)c(O)c2)nc1C`: the minimal inhibitory concentration (MIC) is > 200 µM.

On to `CCOC(=O)c1sc(N/N=C/c2ccc(Cl)cc2Cl)nc1C`, for which the minimum inhibitory concentration (MIC) was > 200 µM.

`CCOC(=O)c1sc(N/N=C(\C)c2ccc(F)cc2)nc1C` came in with an MIC of 200 µM (≈ 64.3 µg/mL).

For the compound `CCOC(=O)c1sc(N/N=C(\C)c2ccccc2)nc1C`, the MIC is > 200 µM.

Turning to `CCOC(=O)c1sc(N/N=C/c2ccc(O)cc2)nc1C`, the MIC is > 200 µM.

Take `CCOC(=O)c1sc(N/N=C(\C)c2ccncc2)nc1C`: the MIC came out at 200 µM (≈ 60.9 µg/mL).

Turning to `CCOC(=O)c1sc(N/N=C/c2cccc(Br)c2)nc1C`, the MIC is > 200 µM.

Regarding `CCOC(=O)c1sc(N/N=C/c2c[nH]c3ccccc23)nc1C`, the MIC is 200 µM (≈ 65.7 µg/mL).

The compound `CC(=O)c1sc(N/N=C/c2ccco2)nc1C` came in with an MIC of 200 µM (≈ 49.9 µg/mL).

`NNC(=O)c1ccncc1` [ISONIAZID] came in with an MIC of 0.45 µM (≈ 0.0617 µg/mL).

Consider `COc1cc(/C=N/Nc2nc(C)c(C(C)=O)s2)cc(OC)c1OC`, for which the MIC was > 200 µM.

In the case of `CCOC(=O)c1sc(N/N=C/c2cccc(O)c2)nc1C`, the MIC was > 200 µM.

The compound `CCOC(=O)c1sc(N/N=C/c2ccc([N+](=O)[O-])cc2)nc1C` had an MIC of 200 µM (≈ 66.9 µg/mL).

As for `CCOC(=O)c1sc(N/N=C(\C)c2cccnc2)nc1C`, the minimal inhibitory concentration (MIC) was > 200 µM.

In the case of `CCOC(=O)c1sc(N/N=C/c2ccc3c(c2)OCO3)nc1C`, the minimal inhibitory concentration (MIC) is > 200 µM.

Turning to `CCOC(=O)c1sc(N/N=C/c2ccc(C)cc2)nc1C`, the minimum inhibitory concentration (MIC) was > 200 µM.
